In assay [1] the target is T1, BAG family molecular chaperone regulator 3 (Homo sapiens, UniProt O95817). Nature of the assay: Binding affinity to CM4 sensorchip immobilized glycosylated C-terminal His tagged human BAG3 transfected in HEK293T cells assessed as dissociation constant by SPR analysis. The procedure, abridged:
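SPR single-cycle kinetics on CM4-immobilized HEK-293T-expressed BAG3-His. Increasing compound concentrations in PBS with 5% DMSO and 0.05% P20 were injected at 30 µL/min without regeneration between injections, with blank subtraction. Kd from steady-state analysis, reported as mean ± SEM and compared by Student t-test.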

In assay [2] the target is T1, BAG family molecular chaperone regulator 3. Nature of the assay: Binding affinity to C-terminal His tagged human BAG3 transfected in HEK293T cells assessed as intermolecular nuclear overhauser effect mediated protein magnetization at 125 uM by waterLOGSY experiment. It counts as cell-based. The procedure, abridged: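 Ligand-observed NMR in 50 mM sodium phosphate pH 7.8, 150 mM NaCl, 0.04% NaN3, 1.3% DMSO-d6, 5% D2O. Compound at 125 µM with 5 µM BAG3-His (HEK-293T expressed, purified by IMAC and SEC), each also run without protein. WaterLOGSY used 240 scans, 1.5 s mixing and water inversion at 4.7 ppm. STD used 256 scans with protein saturation at 0.4 ppm.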

Assay [3] has as its system HD-MB03. Nature of the assay: Induction of cell cycle arrest in human HD-MB03 cells assessed as accumulation of cells at G1 phase at 10 uM incubated for 48 hrs by RNase/PI staining based cytofluorimetric analysis (reference value: 54.7%). It counts as functional.
The subject of assay [4] is HD-MB03. Nature of the assay: Induction of cell cycle arrest in human HD-MB03 cells assessed as accumulation of cells at S phase at 10 uM incubated for 48 hrs by RNase/PI staining based cytofluorimetric analysis (reference value: 40.9%). In kind it is functional.
Assay [5] concerns HD-MB03. Nature of the assay: Induction of cell cycle arrest in human HD-MB03 cells assessed as accumulation of cells at S phase at 10 uM incubated for 72 hrs by RNase/PI staining based cytofluorimetric analysis (reference value: 40.9%). It counts as functional.
In assay [6] the test system is HD-MB03. Nature of the assay: Induction of cell cycle arrest in human HD-MB03 cells assessed as accumulation of cells at G2/M phase at 10 uM incubated for 72 hrs by RNase/PI staining based cytofluorimetric analysis (reference value: 4.4%). It counts as functional.
Assay [7] has as its system HD-MB03. Nature of the assay: Induction of autophagy in human HD-MB03 cells assessed as increase in LC3 green fluorescence at 20 uM incubated for 24 hrs by immunofluorescence analysis. In kind it is functional, cell-based. The method in brief: (§1)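 HD-MB03 cells transfected with a fluorescent LC3 plasmid, then treated 24 h later with 20 µM, alone or with chloroquine, for 24 h. Live cells stained 30 min with 50 nM LysoTracker Red and 10 µM Hoechst, then imaged by confocal microscopy. Fluorescence per field was expressed relative to DMSO control set to 1. Mean ± SD of three experiments; 2-way ANOVA.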

The subject of assay [8] is HD-MB03. Nature of the assay: Induction of autophagy in human HD-MB03 cells assessed as increase in LC3 green fluorescence at 20 uM incubated for 24 hrs in presence of chloroquine by immunofluorescence analysis. In kind it is functional, cell-based. The method in brief:
as §1

The test system of assay [9] is HD-MB03. Nature of the assay: Induction of apoptosis in human HD-MB03 cells assessed as increase in total apoptotic cells at 20 uM incubated for 24 hrs in presence of chloroquine by Annexin V-FITC/PI staining based cytofluorimetric analysis. In kind it is functional, cell-based. The procedure, abridged: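 HD-MB03 cells exposed to 20 µM with or without chloroquine for 24 h, then stained with annexin V-FITC and PI for flow cytometry. Mean ± SEM of three independent experiments.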

In assay [10] the test system is HD-MB03. Nature of the assay: Sensitization of chemotherapy induced cytotoxicity against human HD-MB03 cells assessed as inhibition of cell growth at 1.25 uM incubated for 72 hrs in presence of 2 unit of vincristine, etoposide, cisplatin, cyclophosphamide by resazurin dye based analysis (reference value: 97.7 +/- 1.3%). In kind it is functional.
Assay [11] relates to HD-MB03. Nature of the assay: Sensitization of chemotherapy induced cytotoxicity against human HD-MB03 cells assessed as inhibition of cell growth at 2.5 uM incubated for 72 hrs in presence of 0.12 unit of vincristine, etoposide, cisplatin, cyclophosphamide by resazurin dye based analysis (reference value: 51.43 +/- 1.17%). It counts as functional.
The test system of assay [12] is HD-MB03. Nature of the assay: Sensitization of chemotherapy induced cytotoxicity against human HD-MB03 cells assessed as inhibition of cell growth at 2.5 uM incubated for 72 hrs in presence of 1 unit of vincristine, etoposide, cisplatin, cyclophosphamide by resazurin dye based analysis (reference value: 91.53 +/- 1.15%). It counts as functional.
In assay [13] the test system is HD-MB03. Nature of the assay: Sensitization of chemotherapy induced cytotoxicity against human HD-MB03 cells assessed as inhibition of cell growth at 2.5 uM incubated for 72 hrs in presence of 2 unit of vincristine, etoposide, cisplatin, cyclophosphamide by resazurin dye based analysis (reference value: 97.7 +/- 1.3%). It counts as functional.
The subject of assay [14] is HD-MB03. Nature of the assay: Sensitization of chemotherapy induced cytotoxicity against human HD-MB03 cells assessed as inhibition of cell growth at 5 uM incubated for 72 hrs in presence of 0.25 unit of vincristine, etoposide, cisplatin, cyclophosphamide by resazurin dye based analysis (reference value: 73.44 +/- 0.92%). It counts as functional.
Assay [15] relates to HD-MB03. Nature of the assay: Sensitization of chemotherapy induced cytotoxicity against human HD-MB03 cells assessed as inhibition of cell growth at 10 uM incubated for 72 hrs in presence of 0.12 unit of vincristine, etoposide, cisplatin, cyclophosphamide by resazurin dye based analysis (reference value: 51.43 +/- 1.17%). It counts as functional.
The test system of assay [16] is HD-MB03. Nature of the assay: Sensitization of chemotherapy induced cytotoxicity against human HD-MB03 cells assessed as inhibition of cell growth at 10 uM incubated for 72 hrs in presence of 0.5 unit of vincristine, etoposide, cisplatin, cyclophosphamide by resazurin dye based analysis (reference value: 83.74+/- 0.54%). In kind it is functional.
The subject of assay [17] is HD-MB03. Nature of the assay: Sensitization of chemotherapy induced cytotoxicity against human HD-MB03 cells assessed as inhibition of cell growth at 10 uM incubated for 72 hrs in presence of 1 unit of vincristine, etoposide, cisplatin, cyclophosphamide by resazurin dye based analysis (reference value: 91.53 +/- 1.15%). It counts as functional.
Assay [18] has as its system HD-MB03. Nature of the assay: Sensitization of chemotherapy induced cytotoxicity against human HD-MB03 cells assessed as inhibition of cell growth at 20 uM incubated for 72 hrs in presence of 0.25 unit of vincristine, etoposide, cisplatin, cyclophosphamide by resazurin dye based analysis (reference value: 73.44 +/- 0.92%). In kind it is functional.
The subject of assay [19] is HD-MB03. Nature of the assay: Sensitization of chemotherapy induced cytotoxicity against human HD-MB03 cells assessed as inhibition of cell growth at 20 uM incubated for 72 hrs in presence of 0.5 unit of vincristine, etoposide, cisplatin, cyclophosphamide by resazurin dye based analysis (reference value: 83.74+/- 0.54%). It counts as functional.
In assay [20] the test system is HD-MB03. Nature of the assay: Sensitization of chemotherapy induced cytotoxicity against human HD-MB03 cells assessed as inhibition of cell growth at 20 uM incubated for 72 hrs in presence of 1 unit of vincristine, etoposide, cisplatin, cyclophosphamide by resazurin dye based analysis (reference value: 91.53 +/- 1.15%). In kind it is functional.
Assay [21] concerns HD-MB03. Nature of the assay: Cytotoxicity against human HD-MB03 cells assessed as inhibition of cell growth at 2.5 uM incubated for 72 hrs by resazurin dye based analysis relative to control. In kind it is functional. The procedure, abridged:
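Resazurin viability in HD-MB03 cells, 2000/well, single-agent arm of the 6x6 matrix. Inhibitor was added 24 h after seeding, in a 6-point 2-fold series, duplicates, two independent experiments. After 72 h exposure, resazurin was added at 44 µM final for 3 h at 37 °C and fluorescence read at 590 nm. Viability normalized to 1 µM bortezomib and 0.5% DMSO controls.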

Activity calls are given as the source filed them. No cut-off for these calls is given here.

T1 sequence (O95817 whole entry): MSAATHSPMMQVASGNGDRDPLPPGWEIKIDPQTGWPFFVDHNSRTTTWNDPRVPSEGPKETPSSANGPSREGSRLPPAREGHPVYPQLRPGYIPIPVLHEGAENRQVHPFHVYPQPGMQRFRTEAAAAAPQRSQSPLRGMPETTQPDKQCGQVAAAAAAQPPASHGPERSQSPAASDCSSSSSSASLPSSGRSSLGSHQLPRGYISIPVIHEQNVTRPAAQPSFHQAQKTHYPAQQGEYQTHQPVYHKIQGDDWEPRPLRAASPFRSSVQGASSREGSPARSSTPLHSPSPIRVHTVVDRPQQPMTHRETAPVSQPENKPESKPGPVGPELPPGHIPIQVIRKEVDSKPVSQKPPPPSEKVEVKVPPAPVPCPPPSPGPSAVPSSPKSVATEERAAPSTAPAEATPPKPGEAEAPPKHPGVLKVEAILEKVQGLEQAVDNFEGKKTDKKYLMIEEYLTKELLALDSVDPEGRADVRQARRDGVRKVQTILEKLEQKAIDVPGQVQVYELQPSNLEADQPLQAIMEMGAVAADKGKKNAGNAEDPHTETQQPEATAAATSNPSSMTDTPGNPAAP

In the case of `CC(C(=O)N1CCOCC1)N1C(=O)S/C(=C\c2cccc(O)c2O)C1=O` (racemic), the Kd in assay [1] amounted to 45 µM. Further, the outcome in [2], in [7] and in assay [9] was Active. Also, the Activity is given as 52.45% in assay [3], 41.44% in [4], 24.8% in [5] and 1.2% in [6]. In addition, in assay [8], the outcome was inactive. In addition, the inhibition at 1.25 µM in [10] stood at 96.6%. Also, the inhibition at 2.5 µM in [11] was 53.4%; in assay [12], 92%; in assay [13] it was 95.4%; in assay [21], -8.3%. Moreover, the inhibition at 5 µM in [14] amounted to 76.7%. Also, the inhibition at 10 µM in assay [15] is 75.8%; in [16], 89.1%; in assay [17], 92%. Besides, the values for the inhibition at 20 µM in assay [18], in assay [19] and in [20] were 80.8%, 87.7% and 89.1%, respectively.

The record behind these values is ChEMBL document CHEMBL5335790, “Design, synthesis and biological evaluation of novel 2,4-thiazolidinedione derivatives able to target the human BAG3 protein” (Eur J Med Chem, 2023).
